{"data": "Measured values of several laboratories", "observed": "enzyme activity", "mode": "inhibitor", "rep main protease": "Replicase polyprotein 1ab, main protease (rep, Severe acute respiratory syndrome coronavirus 2, UniProt P0DTD1)", "rep papain-like protease": "Replicase polyprotein 1ab, papain-like protease (rep, Severe acute respiratory syndrome coronavirus 2, UniProt P0DTD1)", "note": "Each line is one published result; the experiments were not run side by side."}
{"SMILES": "O=C1C=CC(=O)c2c(O)cccc21", "target": "rep main protease", "conditions": "10 µM", "inhibition [%]": 102}
{"SMILES": "CC[PH](CC)(CC)[Au][S][C@@H]1O[C@H](COC(C)=O)[C@@H](OC(C)=O)[C@H](OC(C)=O)[C@H]1OC(C)=O", "target": "rep main protease", "conditions": "20 µM", "inhibition [%]": 100}
{"SMILES": "Oc1ccc(/C=C/c2cc(O)cc(O)c2)cc1", "target": "rep main protease", "assay": "FRET", "conditions": "10 µM, 10 min", "inhibition [%]": "> 50"}
{"SMILES": "Cc1ccc2nc(Cl)c(/C=N/c3cccc([N+](=O)[O-])c3)cc2c1", "target": "rep papain-like protease", "conditions": "10 µM", "inhibition [%]": 5.3}
{"SMILES": "O=C(O)c1cc(O)c2c(c1)C([C@@H]1c3cc(C(=O)O)cc(O)c3C(=O)c3c(O[C@H]4O[C@H](CO)[C@@H](O)[C@H](O)[C@H]4O)cccc31)c1cccc(O[C@H]3O[C@H](CO)[C@@H](O)[C@H](O)[C@H]3O)c1C2=O (stereo partly drawn)", "target": "rep main protease", "conditions": "20 µM", "inhibition [%]": 103}
{"SMILES": "COc1ccc2nc(Cl)c(/C=N/c3ccc(-c4nc5ccccc5[nH]4)cc3)cc2c1", "target": "rep papain-like protease", "conditions": "100 µM", "inhibition [%]": 13.5}
{"SMILES": "CC[C@@H](C)[C@@H](NC(=O)[C@@H](CCC(=O)O)NC(=O)[C@H](NC(=O)[C@@H](CCC(N)=O)NC(=O)[C@H]1CCCN1C(=O)[C@@H](CCC(N)=O)NC(=O)[C@@H](Cc1c[nH]c2ccccc12)NC(C)=O)C(C)C)C(=O)N[C@H](CO)C(=O)N[C@H](CCC(N)=O)C(=O)N[C@H](CO)C(=O)N1CCC[C@@H]1C(=O)N[C@H](Cc1c[nH]c2ccccc12)C(=O)N[C@H](CO)C(=O)N[C@H](Cc1c[nH]cn1)C(=O)N1CCC[C@@H]1C(=O)N[C@H](CO)C(=O)N[C@H](CCCNC(=N)N)C(N)=O", "target": "rep main protease", "assay": "fluorescence", "conditions": "140 µM", "inhibition [%]": 100}
{"SMILES": "C/C=C1\\C(OC2OC(CO)C(O)C(O)C2O)OC=C(C(=O)OC)C1CC(=O)OCCc1ccc(O)c(O)c1 (stereo not drawn)", "target": "rep main protease", "conditions": "20 µM", "inhibition [%]": 93.8}
{"SMILES": "O=c1cc(-c2ccc(O)cc2)oc2cc(O)c(O)c(O)c12", "target": "rep main protease", "conditions": "100 µM", "inhibition [%]": 102}
{"SMILES": "O=c1c(O)c(-c2cc(O)c(O)c(O)c2)oc2cc(O)ccc12", "target": "rep main protease", "conditions": "20 µM", "inhibition [%]": 94.9}
{"SMILES": "Cc1cc(OCc2ccccc2)c2c(c1)C(=O)C=CC2=O", "target": "rep main protease", "conditions": "1 µM", "inhibition [%]": 91.1}
{"SMILES": "Cn1c(C(=O)Nc2ccc(Cl)cc2)cc2c(=O)n3ccccc3nc21", "target": "rep main protease", "conditions": "1 mM", "inhibition [%]": 72}
{"SMILES": "O=C(Oc1cncc(Cl)c1)c1ccc2[nH]c3c(c2c1)CCCC3", "target": "rep main protease", "assay": "fluorescence", "conditions": "10 µM, pH 7.2", "inhibition [%]": 100}
{"SMILES": "C=C[C@@H]1C[C@]1(NC(=O)[C@@H]1C[C@@H]2CN1C(=O)[C@H](C(C)(C)C)NC(=O)O[C@@H]1C[C@H]1CCCCCc1nc3ccc(OC)cc3nc1O2)C(=O)NS(=O)(=O)C1CC1.O", "target": "rep main protease", "conditions": "20 µM", "inhibition [%]": 1.19}
{"SMILES": "O=C(O)[C@H]1O[C@@H](Oc2cc3oc(-c4ccccc4)cc(=O)c3c(O)c2O)[C@H](O)[C@@H](O)[C@@H]1O", "target": "rep main protease", "conditions": "10 µM", "inhibition [%]": 68.9}
{"SMILES": "CN(C(=O)[C@H](Cc1ccccc1)NC(=O)OCc1ccccc1)N(C#N)CCC(N)=O", "target": "rep main protease", "assay": "fluorescence", "conditions": "50 µM, pH 7.2", "inhibition [%]": 100}
{"SMILES": "Cn1c(C(=O)Nc2ccc3c(c2)OCCO3)cc2c(=O)n3ccccc3nc21", "target": "rep main protease", "conditions": "1 mM", "inhibition [%]": 96}
{"SMILES": "C[C@@H]1O[C@@H](O[C@@H]2[C@@H](O)[C@H](OCCc3ccc(O)c(O)c3)O[C@H](CO)[C@H]2OC(=O)/C=C/c2ccc(O)c(O)c2)[C@H](O)[C@H](O)[C@H]1O", "target": "rep papain-like protease", "conditions": "50 µM", "inhibition [%]": 15.6}
{"SMILES": "COCOc1cc(C)cc2c1C(=O)C=CC2=O", "target": "rep main protease", "conditions": "0.1 µM", "inhibition [%]": 3}
{"SMILES": "O=C(Oc1cncc(Cl)c1)c1cc2c(Cl)cc(Cl)cc2[nH]1", "target": "rep main protease", "assay": "fluorescence", "conditions": "10 µM, pH 7.2", "inhibition [%]": 100}
{"SMILES": "O=c1c(O)c(-c2ccc(O)cc2)oc2cc(O)cc(O)c12", "target": "rep main protease", "assay": "FRET", "conditions": "10 µM, 10 min", "inhibition [%]": 45}
{"SMILES": "N=C(N)c1ccc2cc(OC(=O)c3ccc(N=C(N)N)cc3)ccc2c1", "target": "rep main protease", "conditions": "10 µM", "inhibition [%]": 13}
{"SMILES": "NC(=O)CSc1nnc2c3ccccc3nc(-c3ccc(F)cc3)n12", "target": "rep main protease", "conditions": "20 µM", "inhibition [%]": 20.1}
{"SMILES": "O=C1C=CC(=O)c2ccccc21", "target": "rep main protease", "conditions": "0.1 µM", "inhibition [%]": 25}
{"SMILES": "CC(C)=CCc1cc(-c2oc3cc(O)cc(O)c3c(=O)c2O)ccc1O", "target": "rep papain-like protease", "conditions": "8 µM", "inhibition [%]": 59.9}
{"SMILES": "COc1ccc(/C=C\\C(=O)NC(=S)Nc2ccc(S(=O)(=O)NC(N)=O)cc2)cc1OC", "target": "rep main protease", "conditions": "100 µg/mL", "inhibition [%]": 0}
{"SMILES": "O=c1[nH]c(CCl)nc2sc3c(c12)CCCC3", "target": "rep main protease", "conditions": "20 µM", "inhibition [%]": 29.2}
{"SMILES": "O=C(O)[C@H]1O[C@@H](Oc2cc3oc(-c4ccc(O)cc4)cc(=O)c3c(O)c2O)[C@H](O)[C@@H](O)[C@@H]1O", "target": "rep main protease", "conditions": "100 µM", "inhibition [%]": 76.8}
{"SMILES": "CCC(=O)Oc1cccc2c1C(=O)C=CC2=O", "target": "rep main protease", "conditions": "1 µM", "inhibition [%]": 96.5}
{"SMILES": "C[C@@H]1O[C@@H](OC[C@H]2O[C@@H](OCCc3ccc(O)c(O)c3)[C@H](OC(=O)/C=C/c3ccc(O)c(O)c3)[C@@H](O)[C@@H]2O)[C@H](O)[C@H](O)[C@H]1O", "target": "rep papain-like protease", "conditions": "50 µM", "inhibition [%]": 2.5}
{"SMILES": "Clc1nc2ccccc2cc1/C=N\\c1ccc(-c2nc3ccccc3[nH]2)cc1", "target": "rep papain-like protease", "conditions": "10 µM", "inhibition [%]": 3.9}
{"SMILES": "COc1cc(/C=C/C(=O)CC(=O)/C=C/c2ccc(O)c(OC)c2)ccc1O", "target": "rep main protease", "assay": "FRET", "conditions": "10 µM, 10 min", "inhibition [%]": "> 50"}
{"SMILES": "Cc1cccc(NC2CS(=O)(=O)CC2O)c1 (stereo not drawn)", "target": "rep main protease", "conditions": "20 µM", "inhibition [%]": 7.43}
{"SMILES": "CCc1cscc1C(=O)N1Cc2ccccc2C[C@H]1CNC(=O)c1cccc2[nH]ncc12", "target": "rep main protease", "conditions": "5 µM", "inhibition [%]": 10.8}
{"SMILES": "CCc1ccc(C2C(c3ccccc3)=C(O)C(=O)N2c2ccc(Cl)cc2)cc1 (stereo not drawn)", "target": "rep main protease", "conditions": "20 µM", "inhibition [%]": 16.8}
{"SMILES": "Cc1cccn2c(=O)c3cc(C(=O)Nc4ccc(N(C)C)cc4)n(C)c3nc12", "target": "rep main protease", "conditions": "1 mM", "inhibition [%]": 64}
{"SMILES": "COc1c(O)cc(O)c2c(=O)cc(-c3ccccc3)oc12", "target": "rep main protease", "conditions": "100 µM", "inhibition [%]": 3.6}
{"SMILES": "NC(=O)c1c[nH]c(Cc2ccccc2)cc1=O", "target": "rep main protease", "conditions": "20 µM", "inhibition [%]": 10.9}
{"SMILES": "COc1ccc(OC)c2c1C(=O)C=CC2=O", "target": "rep main protease", "conditions": "0.1 µM", "inhibition [%]": 8.9}
{"SMILES": "O=C(/C=C/c1ccc(O)c(O)c1)OC1CC(OC(=O)/C=C/c2ccc(O)c(O)c2)(C(=O)O)CC(O)C1O (stereo not drawn)", "target": "rep main protease", "conditions": "10 µM", "inhibition [%]": 27.8}
{"SMILES": "C/N=c1\\nc(-c2ccccc2)n(-c2ccccc2)s1", "target": "rep main protease", "conditions": "0.1 µM", "inhibition [%]": 16.4}
{"SMILES": "Cc1ccc(NC(=O)c2cc3c(=O)n4cccc(C)c4nc3n2C)cc1Cl", "target": "rep main protease", "conditions": "1 µM", "inhibition [%]": 6.4}
{"SMILES": "COc1cc(C)cc2c1C(=O)C=CC2=O", "target": "rep main protease", "conditions": "1 µM", "inhibition [%]": 75.6}
{"SMILES": "CCc1ccc(NC(=O)c2cc3c(=O)n4ccccc4nc3n2C)cc1", "target": "rep main protease", "conditions": "10 µM", "inhibition [%]": 28}
{"SMILES": "O=C(O)c1cc(N(Cc2ccccc2O)Cc2cc(O)ccc2O)ccc1O", "target": "rep main protease", "conditions": "20 µM", "inhibition [%]": -1.57}
{"SMILES": "O=C(NC[C@H](NC(=O)c1cncc2ccccc12)c1ccc2ccccc2c1)c1cnc[nH]1", "target": "rep main protease", "conditions": "5 µM", "inhibition [%]": 18.9}
{"SMILES": "COc1cc(C[C@@H](C)[C@@H](C)Cc2cc(O)c(OC)c(OC)c2)cc(O)c1OC", "target": "rep papain-like protease", "assay": "FRET", "conditions": "8 µM", "inhibition [%]": 51.4}
{"SMILES": "C=C1C(=O)OC2C1C(O)CC1(C)C(O)CCC(C=O)C21 (stereo not drawn)", "target": "rep main protease", "conditions": "20 µM", "inhibition [%]": -62}
{"SMILES": "Cc1cc(NC(=O)c2cc3c(=O)n4cccc(C)c4nc3n2C)ccc1Br", "target": "rep main protease", "conditions": "100 µM", "inhibition [%]": 59}
{"SMILES": "CC(C(=O)NC[C@H](NC(=O)c1[nH]nc2nc[nH]c(=O)c12)c1ccc2ccccc2c1)=C1CCC1", "target": "rep main protease", "conditions": "5 µM", "inhibition [%]": 15.1}
{"SMILES": "Clc1nc2ccccc2cc1/C=N\\c1ccc(Br)nc1", "target": "rep papain-like protease", "conditions": "10 µM", "inhibition [%]": 3.5}
